Several values for one entry are separate records, joined by “and”; a condition that tells them apart may be missing. Identical values can stand only once. Like-named read-outs stand apart in the source and are kept apart here.
Legend:
[1] = tested on: 18 kDa translocator protein (TSPO); experiment: Human whole-body PET imaging, organ uptake in binders and non-binders; type: in vivo; conditions: for Organ uptake (area under time-activity curve): 5 to 20 min
TSPO [2] = type: in vivo, rhesus monkeys (Macaca mulatta); conditions: for Decrease of area under the curve by pre-blockade: 0 to 120 min, nonradioactive PBR28; for Time at which uptake declined to 50% of peak: after pre-blockade
In short: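 Two male rhesus monkeys (13.2 ± 2.1 kg) each had two scans. The baseline scan followed i.v. 11C-labelled TSPO radioligand (276 ± 8 MBq, posterior tibial vein). The second followed unlabelled TSPO ligand 5 mg/kg i.v. given 30 min before radioligand (277 ± 21 MBq). 2D dynamic whole-body PET covered 4 segments, head to upper thigh, in 22 frames (75 s–15 min) over 120 min. Organ SUV curves were integrated over 5–20 and 0–120 min.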

TSPO [3] = type: in vivo, rhesus monkeys
TSPO [4] = conditions: cited from earlier work
ABCB1 (P-glycoprotein) = ABCB1 (P-glycoprotein) (Homo sapiens, UniProt P08183); type: cell-based; conditions: 5 nM radioligand
ABCB1 (P-glycoprotein), sequence (P08183 whole entry): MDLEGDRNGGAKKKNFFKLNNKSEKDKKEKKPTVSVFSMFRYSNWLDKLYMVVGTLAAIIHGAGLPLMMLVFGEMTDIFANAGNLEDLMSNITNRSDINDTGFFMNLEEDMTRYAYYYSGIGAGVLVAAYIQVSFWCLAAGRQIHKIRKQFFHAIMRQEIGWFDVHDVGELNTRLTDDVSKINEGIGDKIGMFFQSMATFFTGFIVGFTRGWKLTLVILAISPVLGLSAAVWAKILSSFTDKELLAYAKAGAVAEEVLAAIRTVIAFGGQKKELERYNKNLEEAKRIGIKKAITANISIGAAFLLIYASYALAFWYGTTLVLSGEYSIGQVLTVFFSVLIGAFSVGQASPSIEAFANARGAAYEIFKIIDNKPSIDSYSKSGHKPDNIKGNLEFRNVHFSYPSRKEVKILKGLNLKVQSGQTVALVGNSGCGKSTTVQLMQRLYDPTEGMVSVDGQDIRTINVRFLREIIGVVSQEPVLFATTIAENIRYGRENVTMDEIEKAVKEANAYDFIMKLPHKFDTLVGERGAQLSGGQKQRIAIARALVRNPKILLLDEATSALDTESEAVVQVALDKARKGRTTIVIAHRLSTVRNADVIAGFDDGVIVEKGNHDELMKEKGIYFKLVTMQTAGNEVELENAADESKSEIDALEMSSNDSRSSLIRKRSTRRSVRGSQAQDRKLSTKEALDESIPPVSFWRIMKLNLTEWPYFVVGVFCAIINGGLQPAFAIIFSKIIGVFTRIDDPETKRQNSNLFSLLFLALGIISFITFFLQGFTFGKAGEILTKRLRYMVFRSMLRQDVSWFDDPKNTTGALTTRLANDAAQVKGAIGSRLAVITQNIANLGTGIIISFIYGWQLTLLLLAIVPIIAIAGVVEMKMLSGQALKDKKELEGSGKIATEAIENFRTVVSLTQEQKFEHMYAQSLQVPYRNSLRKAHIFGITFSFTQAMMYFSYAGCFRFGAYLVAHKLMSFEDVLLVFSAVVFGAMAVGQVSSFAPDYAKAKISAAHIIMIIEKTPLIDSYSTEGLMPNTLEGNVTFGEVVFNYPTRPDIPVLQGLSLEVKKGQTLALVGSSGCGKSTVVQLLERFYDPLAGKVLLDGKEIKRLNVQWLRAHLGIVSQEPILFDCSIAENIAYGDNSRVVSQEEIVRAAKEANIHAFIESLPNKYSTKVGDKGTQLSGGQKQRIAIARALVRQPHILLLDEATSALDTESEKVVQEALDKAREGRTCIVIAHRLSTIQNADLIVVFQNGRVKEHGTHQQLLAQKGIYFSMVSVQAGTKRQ

ABCC1 = ABCC1 (Homo sapiens, UniProt P33527); experiment: Substrate specificity: radioligand accumulation in MCF-7 / MCF-7/VP16 cells; type: cell-based; conditions: 5 nM radioligand
ABCC1, sequence (P33527 whole entry): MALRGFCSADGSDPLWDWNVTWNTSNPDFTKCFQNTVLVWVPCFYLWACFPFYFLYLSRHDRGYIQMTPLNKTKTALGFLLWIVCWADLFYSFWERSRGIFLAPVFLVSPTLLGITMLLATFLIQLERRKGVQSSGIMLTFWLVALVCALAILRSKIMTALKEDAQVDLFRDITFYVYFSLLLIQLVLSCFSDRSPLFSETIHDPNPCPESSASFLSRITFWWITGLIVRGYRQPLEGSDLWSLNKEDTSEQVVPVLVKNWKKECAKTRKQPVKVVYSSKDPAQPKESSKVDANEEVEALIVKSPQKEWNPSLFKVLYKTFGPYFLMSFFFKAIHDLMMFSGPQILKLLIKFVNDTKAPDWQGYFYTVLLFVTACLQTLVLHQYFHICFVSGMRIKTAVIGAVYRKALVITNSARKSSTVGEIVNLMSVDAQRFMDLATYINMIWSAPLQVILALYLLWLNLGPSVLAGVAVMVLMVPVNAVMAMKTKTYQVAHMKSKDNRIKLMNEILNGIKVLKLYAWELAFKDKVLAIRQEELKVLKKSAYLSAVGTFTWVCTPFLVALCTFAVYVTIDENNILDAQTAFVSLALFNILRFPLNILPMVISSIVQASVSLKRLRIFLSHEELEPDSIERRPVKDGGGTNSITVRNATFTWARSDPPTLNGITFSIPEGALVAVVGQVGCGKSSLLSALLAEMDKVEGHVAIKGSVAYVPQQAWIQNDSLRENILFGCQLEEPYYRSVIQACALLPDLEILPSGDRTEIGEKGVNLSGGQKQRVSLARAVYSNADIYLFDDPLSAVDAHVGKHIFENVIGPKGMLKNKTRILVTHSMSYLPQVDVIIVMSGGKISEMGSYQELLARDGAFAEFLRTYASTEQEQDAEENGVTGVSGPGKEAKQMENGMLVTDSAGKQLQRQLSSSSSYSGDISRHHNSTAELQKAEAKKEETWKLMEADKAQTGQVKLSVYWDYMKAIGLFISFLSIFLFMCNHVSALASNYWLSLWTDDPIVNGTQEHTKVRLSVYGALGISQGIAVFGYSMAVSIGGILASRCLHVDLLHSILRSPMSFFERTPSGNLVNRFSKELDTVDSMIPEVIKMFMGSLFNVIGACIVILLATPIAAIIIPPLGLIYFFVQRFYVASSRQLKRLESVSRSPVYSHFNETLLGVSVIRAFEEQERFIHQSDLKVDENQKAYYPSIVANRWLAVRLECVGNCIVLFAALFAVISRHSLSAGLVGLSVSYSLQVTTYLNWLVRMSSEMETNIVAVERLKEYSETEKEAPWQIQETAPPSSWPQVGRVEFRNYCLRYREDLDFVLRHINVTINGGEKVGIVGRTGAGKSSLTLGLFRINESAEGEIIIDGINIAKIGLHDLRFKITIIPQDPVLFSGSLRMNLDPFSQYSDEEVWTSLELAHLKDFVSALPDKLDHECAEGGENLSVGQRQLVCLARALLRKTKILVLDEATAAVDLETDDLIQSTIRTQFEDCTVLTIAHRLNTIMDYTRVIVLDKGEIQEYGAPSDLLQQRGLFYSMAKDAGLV

ABCG2 = target: T1, ABCG2 (Homo sapiens, UniProt Q9UNQ0); experiment: Substrate specificity: radioligand accumulation in H460 / H460/MX20 cells; type: cell-based; conditions: 5 nM radioligand
T1 sequence (Q9UNQ0 1-655): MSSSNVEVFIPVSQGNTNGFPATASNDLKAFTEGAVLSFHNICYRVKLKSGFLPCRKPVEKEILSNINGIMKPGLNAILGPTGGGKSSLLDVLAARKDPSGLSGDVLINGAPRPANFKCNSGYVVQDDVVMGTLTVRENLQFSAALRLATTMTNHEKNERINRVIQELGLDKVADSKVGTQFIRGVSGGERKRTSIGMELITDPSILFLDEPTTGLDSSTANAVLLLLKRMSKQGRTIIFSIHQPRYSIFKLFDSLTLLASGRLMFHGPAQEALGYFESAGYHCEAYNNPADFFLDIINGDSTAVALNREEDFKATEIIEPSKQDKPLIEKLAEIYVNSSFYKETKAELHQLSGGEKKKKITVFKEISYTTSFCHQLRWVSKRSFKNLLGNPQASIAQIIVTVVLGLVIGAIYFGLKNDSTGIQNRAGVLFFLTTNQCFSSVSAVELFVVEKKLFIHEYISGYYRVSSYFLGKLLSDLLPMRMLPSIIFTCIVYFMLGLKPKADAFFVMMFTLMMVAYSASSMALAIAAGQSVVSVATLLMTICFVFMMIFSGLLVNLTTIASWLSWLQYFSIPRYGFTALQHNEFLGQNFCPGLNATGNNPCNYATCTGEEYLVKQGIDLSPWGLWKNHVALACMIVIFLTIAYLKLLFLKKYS

TSPO [5] = type: binding, human; conditions: for Ki: read-out: KI of PBR28, displacement of [3H]PK 11195, mean ± SD; for Specific Binding: single radioligand concentration normalized to 0.5 nM, displacer PBR28
TSPO [6] = conditions: read-out: KI to monkey brain, ref Briard et al., 2008; cited from earlier work
TSPO [7] = conditions: 0 to 120 min, ref Imaizumi et al., 2008, cited from earlier work
[8] = saturation curve, homologous displacement, binders

CC[C@@H](C)N([11CH3])C(=O)c1cc2ccccc2c(-c2ccccc2Cl)n1 [[^11C]-(R)-PK 11195]
Organ uptake (area under time-activity curve) ([1]; brain, binders (n = 5)): 18.8 ± 1.0 SUV • min | Organ uptake (area under time-activity curve) ([1]; brain, non-binders (n = 5)): 17.5 ± 2.0 SUV • min | Organ uptake (area under time-activity curve) ([1]; heart, binders (n = 5)): 59.8 ± 4.9 SUV • min | Organ uptake (area under time-activity curve) ([1]; heart, non-binders (n = 5)): 48.8 ± 2.8 SUV • min | Organ uptake (area under time-activity curve) ([1]; kidney, binders (n = 5)): 63.8 ± 3.2 SUV • min | Organ uptake (area under time-activity curve) ([1]; kidney, non-binders (n = 5)): 60.7 ± 12.3 SUV • min | Organ uptake (area under time-activity curve) ([1]; lung, binders (n = 5)): 25.6 ± 3.7 SUV • min | Organ uptake (area under time-activity curve) ([1]; lung, non-binders (n = 5)): 18.7 ± 2.5 SUV • min | Organ uptake (area under time-activity curve) ([1]; spleen, binders (n = 5)): 65.6 ± 9.3 SUV • min | Organ uptake (area under time-activity curve) ([1]; spleen, non-binders (n = 5)): 53.4 ± 11.4 SUV • min | Decrease of area under the curve by pre-blockade (TSPO [2]; brain): 14% | Area under the time-activity curve (TSPO [2]; brain, 5 to 20 min, baseline): 28.2 SUV • min | Area under the time-activity curve (TSPO [2]; brain, 5 to 20 min, pre-blocked with PBR28 5 mg/kg i.v.): 29.1 SUV • min | Time at which uptake declined to 50% of peak (TSPO [2]; brain): 30 min | Area under the time-activity curve (TSPO [2]; heart, 5 to 20 min, baseline): 75.1 SUV • min | Area under the time-activity curve (TSPO [2]; heart, 5 to 20 min, pre-blocked with PBR28 5 mg/kg i.v.): 33.6 SUV • min | Decrease of area under the curve by pre-blockade (TSPO [2]; kidney): 30% | Area under the time-activity curve (TSPO [2]; kidney, 5 to 20 min, baseline): 166.3 SUV • min | Area under the time-activity curve (TSPO [2]; kidney, 5 to 20 min, pre-blocked with PBR28 5 mg/kg i.v.): 60.5 SUV • min | Decrease of area under the curve by pre-blockade (TSPO [2]; lung): 31% | Area under the time-activity curve (TSPO [2]; lung, 5 to 20 min, baseline): 29.6 SUV • min | Area under the time-activity curve (TSPO [2]; lung, 5 to 20 min, pre-blocked with PBR28 5 mg/kg i.v.): 18.3 SUV • min | Time at which uptake declined to 50% of peak (TSPO [2]; other organs): ≤ 5 min | Area under the time-activity curve lower in pre-blocked than in baseline scans (TSPO [2]; peripheral organs (heart, lung, spleen, kidney), 5 to 20 min): 38 – 76% | Area under the time-activity curve (TSPO [2]; spleen, 5 to 20 min, baseline): 87.1 SUV • min | Area under the time-activity curve (TSPO [2]; spleen, 5 to 20 min, pre-blocked with PBR28 5 mg/kg i.v.): 20.6 SUV • min | Peak uptake of radioactivity in brain (TSPO [3]; after blockade with PBR28 5 mg/kg i.v.): 3.43 SUV | Peak uptake of radioactivity in brain (TSPO [3]; baseline): 1.64 SUV | Share of uptake in monkey brain that is specific (displaceable) (TSPO [4]; without correction for peripheral clearance, ref Petit-Taboue et al., 1991): about 50%

COc1ccccc1CN(C(C)=O)c1cnccc1Oc1ccccc1 [[^3H]PBR28] [listing 1 of 2 here]
Substrate for transporter (ABCB1 (P-glycoprotein)): neither [^3H]PK 11195 nor [^3H]PBR8 was a substrate | Substrate for transporter (ABCC1): neither [^3H]PK 11195 nor [^3H]PBR8 was a substrate | Substrate for transporter (ABCG2): neither [^3H]PK 11195 nor [^3H]PBR8 was a substrate

COc1ccccc1CN(C(C)=O)c1cnccc1Oc1ccccc1 [PBR28]
Ki (TSPO [5]; binders): 6.1 ± 6.4 nM | Ki (TSPO [5]; non-binders): 67 nM and 67.4 nM | Ki (TSPO [6]): 0.94 nM

CCC(C)N(C)C(=O)c1cc2ccccc2c(-c2ccccc2Cl)n1 (stereo not shown) [[^3H]PK 11195]
Bmax (TSPO [5]; [8]): 10.4 ± 7.1 pmol / mg protein | Bmax (TSPO [5]; saturation curve, homologous displacement, non-binders): 15.1 ± 12.0 pmol / mg protein | Specific Binding (TSPO [5]; binders): 1.3 ± 0.5 pmol / mg protein | Substrate for transporter (ABCB1 (P-glycoprotein)): neither [^3H]PK 11195 nor [^3H]PBR8 was a substrate | Substrate for transporter (ABCC1): neither [^3H]PK 11195 nor [^3H]PBR8 was a substrate | Substrate for transporter (ABCG2): neither [^3H]PK 11195 nor [^3H]PBR8 was a substrate

CC(=O)N(Cc1ccccc1O[11CH3])c1cnccc1Oc1ccccc1 [[^11C]PBR28]
Uptake lower in non-binders than in binders ([1]; all five organs with high densities of TSPO (lung, heart, brain, kidney, spleen)): 50% to 75% | Organ uptake (area under time-activity curve) ([1]; brain, binders (n = 5)): 27.3 ± 3.4 SUV • min | Organ uptake (area under time-activity curve) ([1]; brain, non-binders (n = 5)): 13.8 ± 1.3 SUV • min | Organ uptake (area under time-activity curve) ([1]; heart, binders (n = 5)): 72.3 ± 10.3 SUV • min | Organ uptake (area under time-activity curve) ([1]; heart, non-binders (n = 5)): 29.7 ± 4.7 SUV • min | Organ uptake (area under time-activity curve) ([1]; kidney, binders (n = 5)): 109.3 ± 12.9 SUV • min | Organ uptake (area under time-activity curve) ([1]; kidney, non-binders (n = 5)): 33.4 ± 15.5 SUV • min | Organ uptake (area under time-activity curve) ([1]; lung, binders (n = 5)): 44.9 ± 6.5 SUV • min | Organ uptake (area under time-activity curve) ([1]; lung, non-binders (n = 5)): 13.6 ± 2.0 SUV • min | Organ uptake (area under time-activity curve) ([1]; spleen, binders (n = 5)): 131.6 ± 19.3 SUV • min | Organ uptake (area under time-activity curve) ([1]; spleen, non-binders (n = 5)): 34.1 ± 11.0 SUV • min | Decrease of area under the curve by pharmacological blockade (TSPO [7]; brain): 42% | Decrease of area under the curve by pharmacological blockade (TSPO [7]; kidney): 50% | Decrease of area under the curve by pharmacological blockade (TSPO [7]; lung): 70% | Share of uptake in monkey brain that is specific (TSPO [4]; ref Imaizumi et al., 2008): More than 90%

COc1ccccc1CN(C(C)=O)c1cnccc1Oc1ccccc1 [[^3H]PBR28] [listing 2 of 2 here]
Specific binding, fold lower in non-binders than in binders (TSPO [5]; eight non-binders vs ten binders, single radioligand concentration): 36 fold | Affinity for TSPO, fold lower in non-binders than in binders (TSPO [5]; leukocyte membranes): more than ten-fold lower affinity | Bmax (TSPO [5]; [8]): 16.9 ± 8.0 pmol / mg protein | Kd (TSPO [5]; [8]): 1.8 ± 0.6 nM | Specific Binding (TSPO [5]; binders): 7.2 ± 2.2 pmol / mg protein

— article PMC2832854 (NeuroImage, 2009)
